Data as given in ChEMBL document CHEMBL1126902, “Synthesis, chemical reactivity, and antitumor evaluation of congeners of carmethizole hydrochloride, an experimental "acylated vinylogous carbinolamine" tumor inhibitor” (J Med Chem, 1993).

What was measured:
[1] = Percent increase in life span of dying mice tested in vivo at 45.5 mg/kg against ip implanted LOX amelanotic melanoma in mice (60-day survivors); format: functional; details: Mus musculus, 1440 h, route intraperitoneal
How it was run: (§1)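 Female CD2F1 mice implanted ip with ascitic fluid carrying ca. 1.7×10^6 LOX amelanotic melanoma cells. Drug given ip on days 1, 5 and 9, starting 24 h after implant, dosed by exact body weight; solutions or suspensions made fresh daily. %ILS is from the median day of death of dying mice versus controls, excluding 60-day survivors.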

[2] = Percent increase in life span of dying mice tested in vivo at 91 mg/kg against ip implanted LOX amelanotic melanoma in mice (60-day survivors); format: functional; details: Mus musculus, 1440 h, route intraperitoneal
How it was run: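 Nude CD2F1 female mice were implanted ip with ascitic fluid containing ca. 1.7×10^6 LOX amelanotic melanoma cells. Drug was given ip on days 1, 5 and 9, starting 24 h after implantation, and dosed by exact body weight. Solutions or suspensions were made fresh daily in saline plus Tween 80. %ILS was calculated from the median day of death of dying mice versus controls, excluding 60-day survivors.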

[3] = Change in tumor cell population in ip implanted LOX amelanotic melanoma in mice after administration of compound at 91 mg/kg; format: functional, Mus musculus; details: route intraperitoneal
How it was run: (§2)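 Female CD2F1 mice were implanted ip with ascitic fluid holding ca. 1.7×10^6 LOX cells. Dosing was ip on days 1, 5 and 9, starting 24 h after implantation, by exact body weight, as a solution or suspension in saline plus Tween 80, freshly prepared daily. KE is the net log change in viable tumor cells from start to end of treatment. Bracketed KE assumes Poisson survival, with 60-day survivors tumor-free.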

[4] = Change in tumor cell population in ip implanted LOX amelanotic melanoma in mice after administration of compound at 182 mg/kg; format: functional, Mus musculus; details: route intraperitoneal; how it was run: as §2
[5] = Change in tumor cell population in ip implanted LOX amelanotic melanoma in mice after administration of compound at 22.75 mg/kg; format: functional, Mus musculus; details: route intraperitoneal; how it was run: as §2
[6] = Change in tumor cell population in ip implanted LOX amelanotic melanoma in mice after administration of compound at 45.5 mg/kg; format: functional, Mus musculus; details: route intraperitoneal; how it was run: as §2
[7] = Percent increase in life span of dying mice tested in vivo at 22.75 mg/kg against ip implanted LOX amelanotic melanoma in mice (60-day survivors); format: functional; details: Mus musculus, 1440 h, route intraperitoneal; how it was run: as §1
[8] = Percent increase in life span of dying mice tested in vivo at 182 mg/kg against ip implanted LOX amelanotic melanoma in mice (60-day survivors); format: functional; details: Mus musculus, 1440 h, route intraperitoneal; how it was run: as §1
[9] = tested on: P388; experiment: Change in tumor cell population in ip implanted P388 Leukemia in mice after administration of compound at 22.8 mg/kg; format: functional, Mus musculus; details: route intraperitoneal
How it was run: (§3)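 Female Portage-CD2F1 mice were inoculated ip with ascitic fluid holding ca. 5.2×10^6 P388 cells. Dosing was ip on days 1-5, starting 24 h after inoculation, by average body weight, as a solution or suspension in saline plus Tween 80. KE is the net log change in viable tumor cell population from start to end of the treatment period.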

[10] = tested on: P388; experiment: Change in tumor cell population in ip implanted P388 Leukemia in mice after administration of compound at 45.5 mg/kg; format: functional, Mus musculus; details: route intraperitoneal
How it was run: (§4)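 P388 leukemia: ascitic fluid with ca. 5.2×10^6 cells inoculated ip into Portage-CD₂F₁ female mice. Drug given ip on days 1-5, starting 24 h after inoculation, dosed by average body weight. Vehicle was saline plus Tween 80, as a solution or suspension. KE = net log change in viable tumor cells from start to end of treatment.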

[11] = tested on: P388; experiment: Change in tumor cell population in ip implanted P388 Leukemia in mice after administration of compound at 91 mg/kg; format: functional, Mus musculus; details: route intraperitoneal; how it was run: as §4
[12] = tested on: P388; experiment: Percent increase in life span of dying mice tested in vivo at 22.8 mg/kg against ip implanted P388 Leukemia in mice; format: functional; details: Mus musculus, route intraperitoneal
How it was run: (§5)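 Portage-CD2F1 female mice inoculated ip with ascitic fluid carrying ca. 5.2×10^6 P388 leukemia cells. Drug given ip daily on days 1-5, starting 24 h after inoculation, dosed by average body weight. %ILS is from the median day of death of dying mice versus controls.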

[13] = tested on: P388; experiment: Percent increase in life span of dying mice tested in vivo at 45.5 mg/kg against ip implanted P388 Leukemia in mice; format: functional; details: Mus musculus, route intraperitoneal; how it was run: as §5
[14] = tested on: P388; experiment: Percent increase in life span of dying mice tested in vivo at 91 mg/kg against ip implanted P388 Leukemia in mice; format: functional; details: Mus musculus, route intraperitoneal
How it was run: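 Portage-CD2F1 female mice were inoculated ip with ascitic fluid containing ca. 5.2×10^6 P388 leukemia cells. Drug was given ip daily on days 1-5, starting 24 h after inoculation, and dosed by average body weight. %ILS was calculated from the median day of death of dying mice versus controls.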

[15] = tested on: P388; experiment: Change in tumor cell population in ip implanted P388 Leukemia in mice after administration of compound at 11.4 mg/kg; format: functional, Mus musculus; details: route intraperitoneal; how it was run: as §3
[16] = tested on: P388; experiment: Percent increase in life span of dying mice tested in vivo at 11.4 mg/kg against ip implanted P388 Leukemia in mice; format: functional; details: Mus musculus, route intraperitoneal; how it was run: as §5

For `CNC(=O)OCc1nc([S+](C)[O-])n(C)c1COC(=O)NC` (stereo unspecified), the ILS at 45.5 mg/kg [1] was -8%, the ILS at 91 mg/kg [2] was -8% and the KE [3] was 2. The KE [4] was 1.8, the KE [5] was 2 and the KE [6] was 2. It also gave an ILS at 22.75 mg/kg [7] of -7%, an ILS at 182 mg/kg [8] of 2% and a KE [9] of 1.4. For the same compound, the KE [10] was 0.9, the KE [11] was 1.3 and the ILS at 22.8 mg/kg [12] was 10%. For the same compound, the ILS at 45.5 mg/kg [13] was 27%, the ILS at 91 mg/kg [14] was 17% and the KE [15] was 1.4. The ILS at 11.4 mg/kg [16] was 10%.
